# Rows were chosen to be rich in hits. Some 4.3% of all compounds tested hit in one or more screens of this group.
# STAT1 act = STAT1 signaling activators, primary screen, cell-based, HTS, luciferase reporter; activation (% of control), % at 5.5 µM; NIH 3T3 STAT1-luciferase reporter, IFN-gamma, luminescence; 100% = IFN-gamma alone, no compound; 200,000 tested, 2.6% active;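 active = activation above the screen-wide mean activation plus 3 SD, cut at about 130% in these data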;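 note: raw ratio to IFN-gamma control signal so 100% means no change and 0% no light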
# sdo1 growth = growth rescue of sdo1-depleted yeast, primary screen, S. cerevisiae, bone marrow failure model. z-score at 10 µM. AID 817, 2007. S. cerevisiae sdo1-depleted JHY4D growth rescue, OD600 30 h; hits give high values; pdr5 snq2 efflux-pump mutant strain. 140,000 tested, 0.21% active;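 active = z-score above 3 at both the 24 hr and the 30 hr optical density reads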;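 note: z-score against mean and SD of all compound wells on the same plate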
# FLuc stim CS = FLuc activators, initial screening, artefact control for FLuc-dependent activation tests, biochemical, ATPlite luminescence | ATPlite luciferase biochemical, 10 min; 0 = ATP-free wells, 1 = DMSO control | activation factor at 10 µM | Luciferin 4-monooxygenase (Photinus pyralis), P08659 | 200,000 tested, under 10 active;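 active = luciferase activation factor, scaled between plate controls, of at least 2 with compound at 10 µM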
# Target sequence (P08659 whole entry, looked up): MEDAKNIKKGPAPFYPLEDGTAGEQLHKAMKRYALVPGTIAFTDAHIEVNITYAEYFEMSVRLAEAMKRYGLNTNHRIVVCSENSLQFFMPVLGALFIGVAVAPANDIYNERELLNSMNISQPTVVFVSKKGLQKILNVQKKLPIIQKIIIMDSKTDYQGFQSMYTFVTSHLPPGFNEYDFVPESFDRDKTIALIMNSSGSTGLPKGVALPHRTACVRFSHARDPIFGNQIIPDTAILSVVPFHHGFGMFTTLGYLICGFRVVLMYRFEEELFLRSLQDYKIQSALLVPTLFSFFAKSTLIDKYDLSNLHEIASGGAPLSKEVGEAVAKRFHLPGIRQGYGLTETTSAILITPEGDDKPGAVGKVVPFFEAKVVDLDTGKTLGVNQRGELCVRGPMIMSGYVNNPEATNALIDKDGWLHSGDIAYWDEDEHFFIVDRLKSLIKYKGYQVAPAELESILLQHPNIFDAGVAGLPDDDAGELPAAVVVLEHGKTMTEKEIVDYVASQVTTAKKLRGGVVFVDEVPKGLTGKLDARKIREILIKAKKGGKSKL
#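 Material: Luciferase/luciferin reagent mix | Doses: Test compounds dosed from 2 mM stocks in 100% DMSO | Timing: 10 min incubation after luciferase reagent addition, room temperature | Measured by: Luminescence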
# NF-kB expr up = activators of NF-kB expression in neurons, primary screen, cell-based, HTS | human neuronal cells, NF-kB reporter expression; hits give high values | fold change at 12.5 µM | 190,000 tested, 1.6% active | AID 1239, 2008; in the data active = fold change above about 3.3
# APP 5'UTR act = activators of APP 5'UTR luciferase reporter, primary screen, SH-SY5Y cells; SH-SY5Y APP 5'UTR luciferase reporter, luminescence; zero percent = DMSO vehicle wells; activation, % at 2 µM; 190,000 tested, 1% active; AID 1276, 2008;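 active = activation above a set limit, based on mean plus 3 SD of controls, cut at about 140% in these data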
# FLuc inhib CS = firefly luciferase enzyme inhibitors, primary screen, artefact control for luciferase-based inhibitor screens, biochemical, luminescence, ATPLite | 10 min | inhibition, % at 10 µM | 200,000 tested, 1.5% active;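 active = inhibition above about 50% when tested at 10 µM, limit read from the data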
# STAT1 activ conf = STAT1 signaling activators, confirmation, cell-based, HTS, luciferase reporter. shares compounds with STAT1 act. NIH 3T3 STAT1-luciferase reporter, IFN-gamma potentiation, luminescence; 100% = IFN-gamma EC80 alone, no compound. activation (% of control), % at 5.7 µM. 1,200 tested, 97% active. AID 1262, 2008;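 active = activation above a set limit carried over from the earlier primary STAT1 screen, cut at about 140% in these data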;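 note: simple ratio to median IFN-gamma plus DMSO wells so 0% means no light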
# NFkB act = NF-kB reporter activators, TNF-alpha stimulated, counter-screen for STAT1 activator project, cell-based, HEK293T, luciferase luminescence | 1,200 tested, 43% active | 100% = TNF-alpha with vehicle only | activation (% of control), % at 5.7 µM | shares compounds with STAT1 act | AID 1306, 2008;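 active = activation above the mean of solvent-only control wells plus 3 SD, set per campaign, cut at about 130% in these data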;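 note: TNF-alpha given at a submaximal dose yielding about 80% of full reporter signal; values are well signal over median control so 100% means no change and 0% no light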
# STAT3 act 2 = STAT3 reporter activation by STAT1 hits, confirmation, counter-screen for STAT1 activator project, U3A cells, luciferase, luminescence. IL-6; cells lack STAT1; 100 = IL-6 alone, no compound effect. activation (% of control), % at 5.7 µM. shares compounds with STAT1 act. 1,200 tested, 46% active;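 active = activation above the solvent-only control well mean plus 3 SD, set per plate batch, cut at about 110% in these data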;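 note: 0% = no luminescence and 100% = median IL-6 plus DMSO wells; higher means more STAT3 reporter activation so hits are non-selective activators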
# * hit, by the source's call; x = no result shown.
SMILES,STAT1 act,sdo1 growth,FLuc stim CS,NF-kB expr up,APP 5'UTR act,FLuc inhib CS,STAT1 activ conf,NFkB act,STAT3 act 2
Cc1ccc(Nc2ccccc2)cc1,96,0.33,1,1.2,-4,-3,x,x,x
CCOc1ccc(-c2cc(C(=O)NN=C3CCN(C)CC3)[nH]n2)cc1,104,x,1,1.2,-2,0,x,x,x
O=C(NC1=NCCS1)c1csc2ccccc12,152*,-0.2,0.4,6.8*,105,55*,199*,126,118*
Cc1cc(C(=O)CSc2n[nH]c(N)n2)c(C)n1-c1cccc(F)c1,103,0.33,0.9,1.4,20,13,x,x,x
Cc1ccc(/C=C(\C#N)c2nc3ccccc3[nH]2)s1,162*,-2.3,0.5,6.1*,215*,47,222*,137*,101
COc1ccc(NC(=O)c2ccc(OC(F)F)cc2)cc1Cl,166*,-0.12,0.5,4.4*,104,52*,181*,129,103
O=C1c2ccccc2NC(c2cnc3ccccc3n2)N1O (configuration not stated),159*,0,0.7,6.9*,74,34,209*,114,90
CCCCCOC(=O)c1[nH]c2c(c1C)C(=O)C(C(=O)OC)C(C)C2 (configuration not stated),109,-0.96,1,2,28,4,x,x,x
COc1ccc2c(c1)CC/C(=C\c1ccc(OC)c(Cn3cccn3)c1)C2=O,108,-2.1,1,0.54,2,4,x,x,x
CCN(CC)c1ccc(/C=C2\CCC(/C=N/NC(=O)c3ccc(=O)n(C)c3)=C2N2CCOCC2)cc1,102,-0.1,1,0.43,10,-3,x,x,x
CC(C)(C)c1ccc(/C=C/C(=O)N2CCCCC2)cc1,169*,x,0.7,4.4*,110,28,166*,149*,128*
Clc1ccccc1OCc1nc(-c2ccncc2)no1,162*,-0.98,0.9,4.1*,194*,7,184*,131,117*
CCC(=O)Nc1cccc(NC(=S)NC(=O)c2ccccc2)c1,151*,0.31,0.8,2.5,45,15,162*,128,114*
CCSc1nnc2nc3[nH]c4c(C)cccc4c3nn12,151*,x,1,2,84,-4,149*,119,123*
C=CS(=O)(=O)c1ccc(Oc2ccc(S(=O)(=O)C=C)cc2)cc1,323*,0.79,1,0.99,-90,-2,189*,79,114*
COc1cc(OC)nc(-n2ncc(Br)c(Br)c2=O)n1,240*,-0.72,1.1,1.1,-94,-6,273*,87,95
CC(C)NS(=O)(=O)c1ccc(OCC(=O)Nc2ccc(F)cc2)cc1,99,x,1.1,1.2,6,-6,x,x,x
Cc1ccc(/C=[N+](\[O-])c2ccc(N(C)C)cc2)c2nsnc12,162*,x,0.3,x,-61,72*,199*,137*,107
COc1ccc(C(=O)Nc2ccc(SC(F)F)cc2)cc1,164*,-0.15,0.8,3.1,164*,19,182*,141*,89
Cc1ccc2ccc(C(Nc3ccccn3)c3ccccc3)c(O)c2n1 (configuration not stated),98,-0.2,1.1,1.3,0,-6,x,x,x
COc1ccc(N=c2sc3ccccc3n2C)cc1,151*,-1.1,0.9,5.6*,134,12,208*,135*,111*
CC(C)CC(=O)Nc1ccc2c(c1)oc1ccccc12,152*,-0.94,0.5,6.1*,173*,49,190*,134*,106
CC(C)C(=O)Nc1cccc(-c2csc(-c3ccccc3)n2)c1,117,-0.78,1,1.2,37,0,x,x,x
CC(=O)c1ccc(NC(=O)/C(Cl)=C/c2ccccc2)cc1,154*,x,0.7,6.4*,168*,29,200*,127,115*
C/C(=N\NC(=O)c1ccn(C)n1)c1cccc(NC(=O)c2ccncc2)c1,120,0.13,0.8,1,-3,24,x,x,x
SMILES,STAT1 act,sdo1 growth,FLuc stim CS,NF-kB expr up,APP 5'UTR act,FLuc inhib CS,STAT1 activ conf,NFkB act,STAT3 act 2
O=C(/C=C\Nc1ccc2c(c1)OCO2)c1ccc(Cl)s1,157*,x,0.1,0.96,164*,87*,200*,88,83
CC(=O)C(/C=N/c1ncc(C(F)(F)F)cc1Cl)=C(\C)O,101,x,1,1.1,-6,-5,x,x,x
CC(C)Oc1ccc2c(=O)c(-c3ccccc3)coc2c1,156*,-2,0.4,9.5*,163*,61*,219*,122,90
COc1cccc(C(=O)Nc2cc3c(cc2Cl)OCCCO3)c1,160*,-0.17,0.4,4.3*,136*,65*,175*,119,98
O=C(Nc1ccc(OC(F)(F)F)cc1)c1ccc2nccnc2c1,110,x,1,1.7,5,-1,x,x,x
Cc1ccc(Nc2cc(C)nn2-c2nc(C)cc(=O)[nH]2)cc1,232*,-2.3,1.1,0.14,-92,-5,181*,167*,88
Oc1ccc(-c2cccc(-c3ccc(O)cc3)n2)cc1,113,1.4,1,1.5,27,4,x,x,x
OCc1cn(-c2ccc(Cl)cc2)nn1,101,x,1,1.1,14,-2,x,x,x
COc1ccc(C(=O)N=c2sccn2C)cc1,128,x,0.6,2,54,36,x,x,x

# Assay outcomes (PubChem BioAssay)
